Experimental data pooled from the literature.
Each line is one published result; the experiments were not run side by side.
Target: Mitogen-activated protein kinase kinase kinase 3 (MAP3K3, Homo sapiens, UniProt Q99759)
Residues used in one study (Q99759 1-626): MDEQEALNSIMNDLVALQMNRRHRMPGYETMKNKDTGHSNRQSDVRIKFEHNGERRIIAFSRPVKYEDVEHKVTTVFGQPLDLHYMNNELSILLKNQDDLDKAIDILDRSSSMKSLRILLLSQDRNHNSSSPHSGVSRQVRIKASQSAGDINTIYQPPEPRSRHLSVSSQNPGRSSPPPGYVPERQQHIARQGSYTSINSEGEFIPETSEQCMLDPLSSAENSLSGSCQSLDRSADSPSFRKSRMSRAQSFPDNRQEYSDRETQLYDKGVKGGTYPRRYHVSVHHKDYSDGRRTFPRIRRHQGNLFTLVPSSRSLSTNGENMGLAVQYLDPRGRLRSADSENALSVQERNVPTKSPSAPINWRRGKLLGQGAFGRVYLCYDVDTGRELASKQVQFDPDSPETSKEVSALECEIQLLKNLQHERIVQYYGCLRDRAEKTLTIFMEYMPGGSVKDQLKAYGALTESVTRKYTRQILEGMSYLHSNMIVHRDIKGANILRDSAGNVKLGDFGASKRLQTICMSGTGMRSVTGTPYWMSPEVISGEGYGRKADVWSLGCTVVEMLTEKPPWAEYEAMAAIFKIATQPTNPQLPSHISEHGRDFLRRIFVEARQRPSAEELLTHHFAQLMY

O=C(c1ccc(Nc2ncc(Cl)c(-c3ccc(Cl)s3)n2)cc1)N1CCC(N2CCCC2)CC1  remaining binding (binding; competition with immobilised ligand; 1 µM): 6.3%
C=CC(=O)N1CCC(C(=O)NCC(=O)N2CCN(c3nc(-c4cnc(N)nc4C(F)F)nc(N4CCOCC4)n3)CC2)CC1  remaining binding (binding; competition with immobilised ligand; 1 µM): 99%
Cc1c(NC(=O)c2cc(C(N)=O)nc3cc(F)ccc23)c(C(F)(F)F)nn1Cc1ccc(C(C)(C)C)cc1  remaining binding (cell-free assay; competition with immobilised ligand; 1 µM): 100%
CN(CCCC(F)(F)F)c1nccc(-c2cnn3ncccc23)n1  remaining binding (binding; 1 µM): 99%
Cc1cc(NC(=O)c2cccc(S(F)(F)(F)(F)F)c2)cc(-n2ccn3nc(-c4cccnc4)cc23)c1  remaining binding (cell-free assay; competition with immobilised ligand; 1 µM): 87.9%
N[C@@H]1CCN(c2nccc(-c3cnn4ncccc34)n2)C1  remaining binding (binding; 1 µM): 100%
O=C(NCC1CCOCC1)c1n[nH]cc1NC(=O)c1c(F)cccc1F  remaining binding (binding; competition with immobilised ligand; 1 µM): 96%
CC(=O)Nc1c(C(C)=O)c(=O)n(C)c2nc(-c3ccc(Cl)cc3Cl)c(-c3ccc(Cl)cc3)cc12  remaining binding (cell-free assay; competition with immobilised ligand; 1 µM): 100%
CNC(=O)[C@@H]1CC[C@@H](n2c(-c3ccc4cnccc4c3)nc3ccc(C(=O)NCc4cccc(C(N)=O)c4)cc32)C1  remaining binding (binding; competition with immobilised ligand; 1 µM): 100%
C[C@@H](c1cccc(C#N)c1)n1cc(Cl)cc(C(N)=O)c1=N  remaining binding (cell-free assay; competition with immobilised ligand; 1 µM): 95%
CC1CCCN1c1nccc(-c2cnn3ncccc23)n1 (stereo not shown)  remaining binding (binding; 1 µM): 97%
COc1cnc(Nc2cccc(S(N)(=O)=O)c2)nc1N1CCN(c2ccccc2)C(=O)C1  remaining binding (binding; competition with immobilised ligand; 1 µM): 84%
C[C@@H]1CCN(c2nccc(-c3cnn4ncccc34)n2)C1  remaining binding (binding; 1 µM): 80%
FC(F)(F)Oc1cccc(-c2cnc3ccc(-c4ccncc4)nn23)c1  remaining binding (cell-free assay; competition with immobilised ligand; 5 µM): 51%
CN(c1nccc(-c2cnn3ncccc23)n1)C1CC1  remaining binding (binding; 1 µM): 100%
O=C(c1ccc(Nc2nccc(-c3cc4ccccc4s3)n2)cc1)N1CCC(N2CCCC2)CC1  remaining binding (binding; competition with immobilised ligand; 1 µM): 61%
C[C@@H]1CN(c2cc(-c3nn(C)c4ccc(OC5(C)CC5)cc34)ncn2)C[C@H](C)O1  remaining binding (cell-free assay; competition with immobilised ligand; 1 µM): 90%
CN(C)c1nccc(-c2cnc3ncccn23)n1  remaining binding (binding; 1 µM): 44%
CN1CCN(c2cnc3c(C4CCN(C(=O)c5ccc(OC(F)(F)F)cc5N)CC4)ncnc3c2)CC1  remaining binding (cell-free assay; competition with immobilised ligand; 1 µM): 94%
O=C(NCCCN1CCOCC1)c1ccc(Nc2ncc(Cl)c(-c3ccc(Cl)s3)n2)cc1  remaining binding (binding; competition with immobilised ligand; 1 µM): 3.6%
CN(C)c1nccc(-c2cnn3ncccc23)n1  remaining binding (binding; 1 µM): 100%
COc1ccc2c(O[C@@H]3C[C@H]4C(=O)N[C@]5(C(=O)O)CC5/C=C\CCCCC[C@H](NC(=O)OC5CCCC5)C(=O)N4C3)cc(-c3csc(NC(=O)C(C)C)n3)nc2c1C (stereo partly shown)  remaining binding (cell-free assay; competition with immobilised ligand; 1 µM): 79%
